Results as given in ChEMBL document CHEMBL1145495, “Polyamine effects on antibiotic susceptibility in bacteria” (2007).
In brackets after ≈: the same amount, converted by molar mass. Activity calls are given as the source filed them. The calls are words filed in the database; no cut-off is given here.

Legend:
Staphylococcus aureus [1] = assay: Antibacterial activity against Staphylococcus aureus Mu50 after 14 to 16 hrs by broth dilution method; assay type: functional
Staphylococcus aureus [2] = assay: Antibacterial activity against Staphylococcus aureus N315 after 14 to 16 hrs by broth dilution method; assay type: functional
How it was run: (§1)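 CLSI broth dilution in cation-adjusted Mueller-Hinton broth with serial twofold dilutions, with or without spermine or spermidine added. Overnight cultures were diluted in saline to OD600 0.1–0.12, and about 10^5 CFU were inoculated. Incubation was 14–16 h at 37°C. MIC was confirmed in three independent experiments. E. coli acrA mutants were tested with 1 mM spermine; P. aeruginosa isolates with 1 mM spermine or 20 mM spermidine.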

Staphylococcus aureus [3] = assay: Antibacterial activity against Staphylococcus aureus ATCC 3556 after 14 to 16 hrs by broth dilution method; assay type: functional
Salmonella typhimurium [4] = assay: Antibacterial activity against Salmonella enterica serovar Typhimurium LT2 after 14 to 16 hrs by broth dilution method; assay type: functional, Salmonella enterica subsp. enterica serovar Typhimurium
Escherichia coli [5] = assay: Antibacterial activity against Escherichia coli K10 after 14 to 16 hrs by broth dilution method; assay type: functional
Escherichia coli [6] = assay: Antibacterial activity against Escherichia coli K12 after 14 to 16 hrs by broth dilution method; assay type: functional
Escherichia coli [7] = assay: Antibacterial activity against Escherichia coli C921-61 after 14 to 16 hrs by broth dilution method; assay type: functional
Pseudomonas aeruginosa [8] = assay: Antibacterial activity against Pseudomonas aeruginosa M38100B after 14 to 16 hrs by broth dilution method; assay type: functional
Pseudomonas aeruginosa [9] = assay: Antibacterial activity against Pseudomonas aeruginosa T6268 after 14 to 16 hrs by broth dilution method; assay type: functional
Pseudomonas aeruginosa [10] = assay: Antibacterial activity against Pseudomonas aeruginosa F4980 after 14 to 16 hrs by broth dilution method; assay type: functional; how it was run: as §1
Pseudomonas aeruginosa [11] = assay: Antibacterial activity against Pseudomonas aeruginosa M22152 after 14 to 16 hrs by broth dilution method; assay type: functional; how it was run: as §1
Pseudomonas aeruginosa [12] = assay: Antibacterial activity against Pseudomonas aeruginosa H4563 after 14 to 16 hrs by broth dilution method; assay type: functional
Staphylococcus aureus [13] = assay: Antibacterial activity against Staphylococcus aureus ATCC 3556 at upto 16 mM after 14 to 16 hrs by broth dilution method; assay type: functional, organism-based
Escherichia coli [14] = assay: Antibacterial activity against Escherichia coli K10 at upto 16 mM after 14 to 16 hrs by broth dilution method; assay type: functional, organism-based
Escherichia coli [15] = assay: Antibacterial activity against Escherichia coli C921-61 at upto 16 mM after 14 to 16 hrs by broth dilution method; assay type: functional, organism-based
Staphylococcus aureus [16] = assay: Antibacterial activity against Staphylococcus aureus Mu50 at upto 16 mM after 14 to 16 hrs by broth dilution method; assay type: functional, organism-based
Staphylococcus aureus [17] = assay: Antibacterial activity against Staphylococcus aureus N315 at upto 16 mM after 14 to 16 hrs by broth dilution method; assay type: functional, organism-based
Salmonella typhimurium [18] = assay: Antibacterial activity against Salmonella enterica serovar Typhimurium LT2 at upto 16 mM after 14 to 16 hrs by broth dilution method; assay type: functional, organism-based; settings: Salmonella enterica subsp. enterica serovar Typhimurium
Escherichia coli [19] = assay: Antibacterial activity against Escherichia coli K12 at upto 16 mM after 14 to 16 hrs by broth dilution method; assay type: functional, organism-based
Escherichia coli [20] = assay: Antibacterial activity against Escherichia coli N818 delta acrA mutant assessed as inhibition of AcrAB efflux pump after 14 to 16 hrs by broth dilution method; assay type: functional; how it was run: as §1
Escherichia coli [21] = assay: Antibacterial activity against Escherichia coli N43 acrA mutant assessed as inhibition of AcrAB efflux pump after 14 to 16 hrs by broth dilution method; assay type: functional; how it was run: as §1
Escherichia coli [22] = assay: Antibacterial activity against Escherichia coli W4573 assessed as inhibition of AcrAB efflux pump after 14 to 16 hrs by broth dilution method; assay type: functional

SMILES | MIC (Staphylococcus aureus [1]) | MIC (Staphylococcus aureus [2]) | MIC (Staphylococcus aureus [3]) | MIC (Salmonella typhimurium [4]) | MIC (Escherichia coli [5]) | MIC (Escherichia coli [6]) | MIC (Escherichia coli [7]) | also measured
Cc1onc(-c2ccccc2Cl)c1C(=O)N[C@@H]1C(=O)N2[C@@H]1SC(C)(C)[C@@H]2C(=O)O [CLOXACILLIN] | ≥ 512 µg/mL | 8 µg/mL | 0.12 µg/mL |  |  |  |  | 
CC(=O)O[C@H]1C[C@@]2(C)[C@@H](C[C@@H](O)[C@H]3[C@@]4(C)CC[C@@H](O)[C@@H](C)[C@@H]4CC[C@@]32C)/C1=C(\CCC=C(C)C)C(=O)O [FUSIDIC ACID] |  |  |  | > 1020 µg/mL | > 1020 µg/mL | 1020 µg/mL | 1020 µg/mL | 
CC1(C)S[C@@H]2[C@H](NC(=O)[C@H](C(=O)O)c3ccsc3)C(=O)N2[C@H]1C(=O)O [TICARCILLIN] | 512 µg/mL | 32 µg/mL | 1 µg/mL | 4 µg/mL | 8 µg/mL | 8 µg/mL | 4 µg/mL | 
O=C(O)c1cn(C2CC2)c2cc(N3CCNCC3)c(F)cc2c1=O [CIPROFLOXACIN] | 64 µg/mL | 1 µg/mL | 0.25 µg/mL | ≤ 0.03 µg/mL | ≤ 0.03 µg/mL | ≤ 0.03 µg/mL | ≤ 0.03 µg/mL | MIC (Pseudomonas aeruginosa [8]): 32 µg/mL (≈ 96.6 µM); MIC (Pseudomonas aeruginosa [9]): 4 µg/mL (≈ 12.1 µM); MIC (Pseudomonas aeruginosa [10]): 4 µg/mL (≈ 12.1 µM); MIC (Pseudomonas aeruginosa [11]): 4 µg/mL (≈ 12.1 µM); MIC (Pseudomonas aeruginosa [12]): 128 µg/mL (≈ 386 µM)
CC1(C)S[C@@H]2[C@H](NC(=O)[C@H](NC(=O)N3CCNC3=O)c3ccccc3)C(=O)N2[C@H]1C(=O)O [AZLOCILLIN] | 16 µg/mL | 16 µg/mL | 0.5 µg/mL | 16 µg/mL | 16 µg/mL | 16 µg/mL | 8 µg/mL | 
NCCCNCCCCNCCCN [SPERMINE] | 4 mM | 4 mM | 4 mM | 2 mM | 1 mM | > 16 mM | > 16 mM | 
CC1(C)S[C@@H]2[C@H](NC(=O)Cc3ccccc3)C(=O)N2[C@H]1C(=O)O [PENICILLIN G] | 32 µg/mL | 32 µg/mL | ≤ 0.06 µg/mL | 16 µg/mL | 64 µg/mL | 64 µg/mL |  | 
NCCCCNCCCN |  |  |  |  |  |  |  | Activity (Staphylococcus aureus [13]): inactive; Activity (Escherichia coli [14]): inactive; Activity (Escherichia coli [15]): inactive; Activity (Staphylococcus aureus [16]): inactive; Activity (Staphylococcus aureus [17]): inactive; Activity (Salmonella typhimurium [18]): inactive; Activity (Escherichia coli [19]): inactive
CC(C)(O/N=C(\C(=O)N[C@@H]1C(=O)N2C(C(=O)[O-])=C(C[n+]3ccccc3)CS[C@H]12)c1csc(N)n1)C(=O)O [CEFTAZIDIME] | 512 µg/mL | 32 µg/mL | 8 µg/mL |  |  |  |  | 
CN(C)[C@@H]1C(O)=C(C(N)=O)C(=O)[C@@]2(O)C(O)=C3C(=O)c4c(O)cccc4[C@@](C)(O)[C@H]3C[C@@H]12 [TETRACYCLINE] | 32 µg/mL | 0.12 µg/mL | 0.12 µg/mL | 2 µg/mL | 8 µg/mL | 8 µg/mL | 2 µg/mL | MIC (Escherichia coli [20]): 0.5 µg/mL (≈ 1.13 µM); MIC (Escherichia coli [21]): 0.5 µg/mL (≈ 1.13 µM); MIC (Escherichia coli [22]): 2 µg/mL (≈ 4.5 µM)
CC(=O)OCC1=C(C(=O)O)N2C(=O)[C@@H](NC(=O)Cc3cccs3)[C@H]2SC1 [CEPHALOTHIN] | 64 µg/mL | 1 µg/mL | 0.5 µg/mL |  |  |  |  | 
CO[C@@H]1[C@@H](OC(N)=O)[C@@H](O)[C@H](Oc2ccc3c(O)c(NC(=O)c4ccc(O)c(CC=C(C)C)c4)c(=O)oc3c2C)OC1(C)C [NOVOBIOCIN] |  |  |  | > 1020 µg/mL | > 1020 µg/mL | > 1020 µg/mL | 512 µg/mL | 
